The species named for test [1] is Homo sapiens. In words: Reduction in LDL-cholesterol in healthy human at 100 ug qd for 2 weeks. It counts as functional. Also noted: scale not given: the % may be the effect or the level left.
The target of test [2] is T1, Thyroid hormone receptor alpha (Homo sapiens, UniProt P10827).
T1 sequence (P10827 whole entry): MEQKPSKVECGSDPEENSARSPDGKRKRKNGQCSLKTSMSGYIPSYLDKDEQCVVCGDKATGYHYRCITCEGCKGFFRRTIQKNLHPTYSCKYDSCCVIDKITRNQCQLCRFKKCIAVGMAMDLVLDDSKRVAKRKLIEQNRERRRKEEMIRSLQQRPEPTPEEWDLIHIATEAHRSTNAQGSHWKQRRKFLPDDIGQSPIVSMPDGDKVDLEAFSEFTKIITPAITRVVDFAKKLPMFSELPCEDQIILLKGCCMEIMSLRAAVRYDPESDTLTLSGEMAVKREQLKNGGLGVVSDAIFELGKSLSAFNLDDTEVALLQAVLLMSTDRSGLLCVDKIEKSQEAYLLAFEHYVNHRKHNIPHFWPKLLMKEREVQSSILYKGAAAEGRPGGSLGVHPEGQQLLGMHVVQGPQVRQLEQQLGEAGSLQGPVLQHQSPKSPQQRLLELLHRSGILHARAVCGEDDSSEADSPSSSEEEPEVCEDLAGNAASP
In words: Displacement of [125I]-Triiodothyronine from human recombinant TRalpha1 ligand binding domain after 2 to 3 hrs by beta counting. In general terms: In a radioligand displacement assay an active substance lowers the binding of a labelled ligand.

Test [3] has as its target T2, Thyroid hormone receptor beta (Homo sapiens, UniProt P10828).
T2 sequence (P10828 whole entry): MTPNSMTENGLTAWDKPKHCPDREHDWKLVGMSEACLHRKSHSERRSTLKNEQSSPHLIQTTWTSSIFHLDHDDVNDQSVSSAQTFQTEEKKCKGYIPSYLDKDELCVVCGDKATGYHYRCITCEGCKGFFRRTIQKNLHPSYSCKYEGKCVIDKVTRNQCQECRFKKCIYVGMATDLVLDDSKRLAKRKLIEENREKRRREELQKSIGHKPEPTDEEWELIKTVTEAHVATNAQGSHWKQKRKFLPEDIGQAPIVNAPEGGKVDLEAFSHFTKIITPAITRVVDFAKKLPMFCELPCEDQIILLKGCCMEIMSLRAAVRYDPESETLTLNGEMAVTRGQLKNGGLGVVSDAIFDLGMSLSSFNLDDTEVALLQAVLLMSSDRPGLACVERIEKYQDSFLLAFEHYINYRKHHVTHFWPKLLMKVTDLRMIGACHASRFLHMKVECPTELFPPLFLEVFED
In words: Displacement of [125I]-Triiodothyronine from human recombinant TRbeta1 ligand binding domain after 2 to 3 hrs by beta counting.

The target of test [4] is T1, Thyroid hormone receptor alpha. In words: Agonist activity at human recombinant TRalpha1 transfected in CV-1 cells after 8 to 10 hrs by alkaline phosphatase reporter gene assay. The class given is cell-based.
Test [5] has as its system CV-1. In words: Selectivity ratio of EC50 for human recombinant transfected in CV-1 cells to EC50 for human recombinant TRbeta1 transfected in CV-1 cells. It counts as cell-based. The method, boiled down:
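CV-1 monkey kidney cells grown in DMEM with 10% FBS for 24 h at 37 °C and 5% CO2. Transfected (FuGENE) with hTRα1 or hTRβ1 plus a SEAP reporter for 24 h, then exposed to T3 or test compound for 8-10 h. SEAP was read as A405 of p-nitrophenol (pH 9.8, 30 min, RT). EC50 was set against T3 max = 100%; mean of four experiments; α/β ratio of EC50s.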

In test [6] the target is T2, Thyroid hormone receptor beta. In words: Agonist activity at human recombinant TRbeta1 transfected in CV-1 cells after 8 to 10 hrs by alkaline phosphatase reporter gene assay. The class given is cell-based. (Reporter assays use an easily measured gene product as a stand-in for the process of interest.)
Test [7] has the same target. In words: Agonist activity at human recombinant TRbeta1 transfected in human HepG2 cells after 8 to 10 hrs by alkaline phosphatase reporter gene assay. It counts as cell-based.
Test [8] deals with HepG2. In words: Selectivity ratio of EC50 for human recombinant transfected in human HepG2 cells to EC50 for human recombinant TRbeta1 transfected in human HepG2. It counts as cell-based.

We go through seven molecules from ChEMBL document CHEMBL3124871, “Synthesis and pharmacological characterization of 1-benzyl-4-aminoindole-based thyroid hormone receptor β agonists” (Bioorg Med Chem, 2014).

Bounds are passed on as bounds.

Regarding `Cc1cc(OCC(=O)O)cc(C)c1Cc1ccc(O)c(C(C)C)c1` [SOBETIROME], the Activity in test [1] was 41%.
`Cc1c(CCC(=O)O)c2ccccc2n1Cc1ccc(O)c(C(C)C)c1`: the IC50 in test [2] was 1300 nM; in test [3], 760 nM. The half-maximal effective concentration (EC50) was determined as 39 nM in test [4] and 37 nM in test [6]. The Ratio EC50 in test [5] was determined as 1.
Consider `Cc1c(CCCCC(=O)O)c2ccccc2n1Cc1ccc(O)c(C(C)C)c1`, for which the IC50 in test [2] was over 10000 nM; in test [3], 1400 nM. Further, the values for the EC50 in test [4] and in test [6] were 100 nM and 62 nM, respectively. In addition, the Ratio EC50 in test [5] amounted to 1.6.
Turning to `Cc1cc2c(NC(=O)C(=O)O)cccc2n1Cc1ccc(O)c(C(C)C)c1`, the results for the EC50 in test [7] and in test [6] were 110 nM and 590 nM, respectively. Further, the Ratio EC50 in test [8] worked out at 1.5; in test [5], 2.2.
Take `Cc1c(CCCC(=O)O)c2ccccc2n1Cc1ccc(O)c(C(C)C)c1`: the IC50 was 3400 nM in test [2] and 290 nM in test [3]. Moreover, the EC50 in test [4] came to 180 nM; in test [6] it was 37 nM. For the same molecule, the Ratio EC50 in test [5] was determined as 4.8.
On to `Cc1c(C(=O)NCC(=O)O)c2ccccc2n1Cc1ccc(O)c(C(C)C)c1`, for which the IC50 was over 10000 nM in test [2] and 1100 nM in test [3].
Take `Cc1cc2cc(NC(=O)C(=O)O)ccc2n1Cc1ccc(O)c(C(C)C)c1`: the IC50 in test [2] is 230 nM; in test [3], 1500 nM.

As usually defined, the IC50 is the concentration at which inhibition is half-maximal. The EC50 is the concentration giving half of the maximal effect.
